The results in this text go back to ChEMBL document CHEMBL2396583, “Synthesis and anticancer activity of aminodihydroquinoline analogs: identification of novel proapoptotic agents” (Bioorg Med Chem Lett, 2013).

Molecules are shown by their SMILES. Calls of active or inactive are those of the source. The calls are words filed in the database; no cut-off is given here.

In test [1] the test system is MDA-MB-231. Description: Cytotoxicity against human MDA-MB-231 cells assessed as viable cells at 5 uM after 72 hrs by MTT assay in absence of serum relative to control. Type of test: functional. Conditions: MDA-MB-231, 72 h, read-out: Activity. In a few lines: (§1)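 MDA-MB-231 cells were seeded at 5000 per well in serum-containing medium and dosed the next day, with or without serum, at the stated concentrations (1 and 5 µM in the serum-free figure). After 72 h, MTT was added, formazan was dissolved in DMSO and absorbance read at 595 nm. Six wells per condition; viability expressed as % of DMSO control.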
On the technique in general: Tetrazolium assays rely on reduction of a dye to a coloured formazan, in cell work by metabolically active cells.

Test [2] has as its system MDA-MB-231. The test can be described thus: Cytotoxicity against human MDA-MB-231 cells assessed as viable cells at 1 uM after 72 hrs by MTT assay in absence of serum relative to control. Particulars: MDA-MB-231, 72 h, read-out: Activity. The test is classed as functional. The essentials: as §1
Test [3] concerns MDA-MB-231. The test can be described thus: Cytotoxicity against human MDA-MB-231 cells assessed as cell viability after 72 hrs by MTT assay in absence of serum. The test is classed as functional, cell-based. Particulars: MDA-MB-231, 72 h. The essentials:
as §1

Test [4] has as its system MDA-MB-231. The test can be described thus: Cell cycle arrest in human MDA-MB-231 cells assessed as accumulation at subG1 phase at 5 uM after 72 hrs by propidium iodide staining-based flow cytometric analysis in absence of serum (reference value: 2.15%). Type of test: functional. A general note: A flow cytometer gives signals particle by particle.
For test [5], the system named is MDA-MB-231. Description: Cell cycle arrest in human MDA-MB-231 cells assessed as accumulation at S phase at 5 uM after 72 hrs by propidium iodide staining-based flow cytometric analysis in absence of serum (reference value: 6.19%). The test is classed as functional.
The test system of test [6] is MDA-MB-231. Description: Cell cycle arrest in human MDA-MB-231 cells assessed as accumulation at S phase at 5 uM after 72 hrs by propidium iodide staining-based flow cytometric analysis in presence of serum (reference value: 14.49%). Type of test: functional.
Test [7] concerns MDA-MB-231. The test can be described thus: Cytotoxicity against human MDA-MB-231 cells assessed as decrease in cell viability at 1 to 5 uM after 72 hrs by MTT assay in presence of serum. The test is classed as functional, cell-based. In a few lines: as §1
In test [8] the test system is MDA-MB-231. Description: Cell cycle arrest in human MDA-MB-231 cells assessed as accumulation at G0/G1 phase at 5 uM after 72 hrs by propidium iodide staining-based flow cytometric analysis in absence of serum (reference value: 84.87%). Type of test: functional.
Test [9] concerns MDA-MB-231. Description: Cell cycle arrest in human MDA-MB-231 cells assessed as accumulation at G0/G1 phase at 5 uM after 72 hrs by propidium iodide staining-based flow cytometric analysis in presence of serum (reference value: 67.16%). The test is classed as functional.
The subject of test [10] is MDA-MB-231. The test can be described thus: Cell cycle arrest in human MDA-MB-231 cells assessed as accumulation at G2/M phase at 5 uM after 72 hrs by propidium iodide staining-based flow cytometric analysis in absence of serum (reference value: 6.53%). Type of test: functional.
Test [11] deals with MDA-MB-231. The test can be described thus: Cell cycle arrest in human MDA-MB-231 cells assessed as accumulation at subG1 phase at 5 uM after 72 hrs by propidium iodide staining-based flow cytometric analysis in presence of serum (reference value: 1.99%). The test is classed as functional.
The subject of test [12] is MDA-MB-231. Description: Cell cycle arrest in human MDA-MB-231 cells assessed as accumulation at G2/M phase at 5 uM after 72 hrs by propidium iodide staining-based flow cytometric analysis in presence of serum (reference value: 15.82%). The test is classed as functional.

As to `CCCNC1=Nc2ccc(Cl)cc2C(C)(C)C1`, the viability at 5 µM in the test on MDA-MB-231 [1] was 82.4%. Further, in the test on MDA-MB-231 [2], the viability at 1 µM came to 90.7%.
One may read the IC50 as the concentration that inhibits the measured activity by half. Turning to `CN(C)CCCNC1=Nc2cc(Cl)ccc2C(C)(C)C1`, in the test with MDA-MB-231 [1], the viability at 5 µM stood at 46.3%. The IC50 in the test on MDA-MB-231 [3] turned out to be 4 µM. For the same compound, the viability at 1 µM with MDA-MB-231 [2] was found to be 68.4%.
For `CN(C)CCCNC1=Nc2cccc(Cl)c2C(C)(C)C1`, the viability at 5 µM in the test on MDA-MB-231 [1] turned out to be 43.9%. For the same compound, the IC50 with MDA-MB-231 [3] was 4.8 µM. Also, the viability at 1 µM with MDA-MB-231 [2] was determined as 60.5%.
`CCNC1=Nc2ccc(Cl)cc2C(C)(C)C1`: in the test on MDA-MB-231 [1], the viability at 5 µM was determined as 85.1%. Further, in the test on MDA-MB-231 [2], the viability at 1 µM is 89.7%.
The like results for `CC1(C)CC(NCCCCO)=Nc2ccc(Cl)cc21` were, in that order, 84.8% and 87.6%.
Consider `CN(C)CCNC1=Nc2ccc(Cl)cc2C(C)(C)C1`, for which the viability at 5 µM with MDA-MB-231 [1] was found to be 50.8%. The IC50 in the test on MDA-MB-231 [3] was found to be 7 µM. Further, in the test on MDA-MB-231 [2], the viability at 1 µM was determined as 66.9%.
For the compound `NC1=Nc2ccccc2C(c2ccccc2)C1` (stereo not given), the viability at 5 µM in the test on MDA-MB-231 [1] was found to be 86.3%. Besides, the viability at 1 µM in the test on MDA-MB-231 [2] was 86.6%.
As to `CC1(C)CC(N)=Nc2ccc(Cl)cc21`, the viability at 5 µM in the test on MDA-MB-231 [1] is 81%. Also, the viability at 1 µM in the test with MDA-MB-231 [2] is 80.5%.
Turning to `CC1(C)CC(=S)Nc2ccc(Cl)cc21`, the viability at 5 µM in the test with MDA-MB-231 [1] stood at 94.3%. Besides, the viability at 1 µM in the test on MDA-MB-231 [2] amounted to 85.7%.
For `CC1(C)CC(NCc2ccccc2)=Nc2ccc(Cl)cc21` the same measures were 68.1% and 88.8%.
For `CNC1=Nc2ccc(Cl)cc2C(C)(C)C1` the same measures were 92.3% and 91.9%.
For `CC1(C)CC(NCCCN2CCOCC2)=Nc2ccc(Cl)cc21`, the viability at 5 µM with MDA-MB-231 [1] is 70.3%. The viability at 1 µM in the test on MDA-MB-231 [2] is 91.4%.
`CC1(C)CC(=O)Nc2ccc(Cl)cc21`: the viability at 5 µM with MDA-MB-231 [1] was 81.7%. Further, the viability at 1 µM in the test on MDA-MB-231 [2] was found to be 82.3%.
Take `CN(C)CCCNC1=Nc2ccc(Cl)cc2C(C)(C)C1`: the Activity with MDA-MB-231 [4] turned out to be 7.63%; in the test with MDA-MB-231 [5], 5.61%; in the test with MDA-MB-231 [6], 14.76%; with MDA-MB-231 [8], 81.6%; in the test with MDA-MB-231 [9], 64.06%; with MDA-MB-231 [10] it was 4.73%. The results for the Activity with MDA-MB-231 [11] and with MDA-MB-231 [12] were 1.53% and 19.22%, respectively. Further, the viability at 5 µM in the test with MDA-MB-231 [1] was 38%. Besides, the outcome with MDA-MB-231 [7] was Active. Besides, in the test with MDA-MB-231 [3], the IC50 stood at 2.1 µM. Besides, the viability at 1 µM in the test on MDA-MB-231 [2] came to 54.1%.
In the case of `CC1(C)CC(NCCCO)=Nc2ccc(Cl)cc21`, the viability at 5 µM in the test with MDA-MB-231 [1] was found to be 84.2%. In the test with MDA-MB-231 [2], the viability at 1 µM was found to be 84.5%.
Consider `CCN(CC)CCCNC1=Nc2ccc(Cl)cc2C(C)(C)C1`, for which the Activity with MDA-MB-231 [4] turned out to be 4.77%; in the test with MDA-MB-231 [5], 4.48%; with MDA-MB-231 [6], 15.44%; with MDA-MB-231 [8] it was 86.24%; in the test with MDA-MB-231 [9], 61.75%; in the test with MDA-MB-231 [10], 4.27%. Further, the Activity was found to be 1.64% in the test with MDA-MB-231 [11] and 20.48% in the test on MDA-MB-231 [12]. Also, the viability at 5 µM in the test with MDA-MB-231 [1] was 36.1%. Moreover, the outcome with MDA-MB-231 [7] was Active. Also, the IC50 with MDA-MB-231 [3] was 2 µM. For the same compound, the viability at 1 µM with MDA-MB-231 [2] came out at 53.3%.
